Experimental data reported in ChEMBL document CHEMBL4602726, “Discovery of the First Vitamin K Analogue as a Potential Treatment of Pharmacoresistant Seizures” (J Med Chem, 2020).

Experiments:
[1] = Toxicity in mouse HT22 cells assessed as inhibition of cell viability at 50 uM incubated for 48 hrs by Cell-titer-Blue dye based fluorescence spectrophotometry relative to control; parameters: species or system HT-22; conditions: read-out: Activity
Summary of the method: (§1)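 HT-22 cells in DMEM high glucose with 10% FBS, 2000 per well. Serially diluted compound added after 12 h, incubated 48 h. […] Background subtracted, normalized to control wells.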

[2] = Toxicity in mouse HT22 cells assessed as inhibition of cell viability at 10 uM incubated for 48 hrs by Cell-titer-Blue dye based fluorescence spectrophotometry relative to control; parameters: species or system HT-22; conditions: read-out: Activity; summary of the method: as §1
Mus musculus = experiment: Anti-seizure activity in ip dosed CF1 mouse assessed as attenuation of psychomotor seizures at stimulus intensities of 42 mA at pre-treated at 1 hr before test by 6 Hz limbic seizure test relative to control; assay type: functional
[3] = Toxicity in CF1 mouse assessed as induction of motor impairment during acute (1 hr) observation period by rotarod assay; conditions: CF1, mouse, in vivo
Summary of the method: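 Male CF-1 mice, ip dosing in miglyol 840/DMSO (95%/5%), up to 800 mg/kg. Rotarod at 6 rpm done 1 h after dosing, on the same animals just before 6 Hz testing. Falling three times within one minute scored as impaired; animals also inspected visually.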

Danio rerio [4] = organism: Danio rerio; experiment: Anti-seizure activity in Zebrafish larvae assessed as reduction in PTZ-induced increase in total swimming distance in 15 mins at 5 uM pre-incubated for 1 hr prior to PTZ-induced seizure induction relative to control; assay type: functional; parameters: scale not given: the % may be the effect or the level left
[5] = Half life in mouse; assay type: ADME, organism-based; conditions: in vivo
[6] = Drug reactivity with 2-mercaptoethanol measured over 6 hrs; assay type: physicochemical
[7] = Toxicity in Zebrafish; parameters: species or system Danio rerio; conditions: in vivo, read-out: LD50 (the source's name)
Danio rerio [8] = organism: Danio rerio; experiment: Anti-seizure activity in Zebrafish; assay type: functional, organism-based
Summary of the method: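 Single 7 dpf zebrafish larvae per well, pretreated 1 h at […] with compound (10 or 5 μM) in E3 buffer from DMSO stock. Then 15 mM PTZ added and movement tracked 15 min in 1-min bins. VPA 5 and 10 mM as positive controls, n=8 per group, one-way ANOVA.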

Danio rerio [9] = organism: Danio rerio; experiment: Anti-seizure activity in Zebrafish larvae assessed as reduction in PTZ-induced increase in total swimming distance in 15 mins at 10 uM pre-incubated for 1 hr prior to PTZ-induced seizure induction relative to control; assay type: functional; parameters: scale not given: the % may be the effect or the level left
[10] = Cmax in CD1 mouse at 20 mg/kg, ip measured after 0.083 to 24 hrs by LC-MS/MS analysis; assay type: ADME, organism-based; parameters: dose 20 mg/kg, route intraperitoneal; conditions: in vivo
Summary of the method: (§2)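 Male CD-1 mice, 3 per route. Oral and ip at 20 mg/kg by gavage needle; iv at 5 mg/kg by tail vein. Vehicles were 20% DMA:40% PEG300:40% H2O for oral/iv and 5% DMSO:95% Neobee for ip. Blood sampled 0.083–24 h, plasma protein-precipitated with acetonitrile plus internal standard, LC-MS/MS (MRM). Non-compartmental analysis, linear trapezoidal AUC.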

[11] = AUClast in CD1 mouse at 20 mg/kg, ip measured after 0.083 to 24 hrs by LC-MS/MS analysis; assay type: ADME, organism-based; parameters: time lower 0.083 hr, dose 20 mg/kg, time upper 24 hr, route intraperitoneal; conditions: in vivo; summary of the method: as §2
[12] = Tmax in CD1 mouse at 20 mg/kg, ip measured after 0.083 to 24 hrs by LC-MS/MS analysis; assay type: ADME, organism-based; conditions: in vivo
[13] = Half life in CD1 mouse at 20 mg/kg, ip measured after 0.083 to 24 hrs by LC-MS/MS analysis; assay type: ADME, organism-based; conditions: in vivo; summary of the method: as §2
Danio rerio [14] = organism: Danio rerio; experiment: Increase in ATP concentration in zebrafish at 1 uM incubated for 24 hrs by fluorometric ATP assay relative to control; assay type: functional
Summary of the method: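 7 dpf zebrafish larvae, one per well, kept at 28.5°C for 24 h with compound in E3 buffer (DMSO stock). DMSO vehicle in control wells. Twelve fish per condition pooled, flash-frozen, homogenized in ATP buffer and centrifuged. ATP in the supernatant read by fluorescence at ex 535/em 587 nm, normalized to total protein (BCA), and expressed as nmole/mg relative to DMSO control. n = 7–13.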

CCN(C)CCNC1=CC(=O)c2ccccc2C1=O
inhibition at 48 h, 50 µM [1]: 101% | inhibition at 48 h, 10 µM [2]: 86.2%

CC(C)CC(C)NC1=CC(=O)c2ccccc2C1=O (stereo not drawn)
inhibition at 48 h, 50 µM [1]: 15% | inhibition at 48 h, 10 µM [2]: 2.09%

NC(=O)OCC(COC(N)=O)c1ccccc1 [FELBAMATE]
ED50 (Mus musculus): 97.5 mg/kg | TD50 at 1 h [3]: 452 mg/kg

O=C1C=C(NCC2CCC2)C(=O)c2ccccc21
inhibition at 48 h, 50 µM [1]: 62.3% | inhibition at 48 h, 10 µM [2]: 33.7%

O=C1C=C(NCCC2CCCC2)C(=O)c2ccccc21
Activity (Danio rerio [4]): 45% | inhibition at 48 h, 50 µM [1]: 43.8% | inhibition at 48 h, 10 µM [2]: 35.4%

CC1=C(NCCC(C)(C)C)C(=O)c2ccccc2C1=O
Activity (Danio rerio [4]): 3.3% | inhibition at 48 h, 50 µM [1]: 17.5% | inhibition at 48 h, 10 µM [2]: 10.2%

CC(C)(C)CCNC1=CC(=O)c2ccccc2C1=O
inhibition at 48 h, 50 µM [1]: 17% | inhibition at 48 h, 10 µM [2]: 11.9%

CC1=CC(=O)c2ccccc2C1=O [MENADIONE]
half-life [5]: 27 min | Drug metabolism [6]: Metabolite_Detected | LC50 [7]: 6 µM | EC50 (Danio rerio [8]): 3 µM

CC(CO)CCNC1=CC(=O)c2ccccc2C1=O (stereo not drawn)
Activity (Danio rerio [4]): -2.4% | inhibition at 48 h, 50 µM [1]: 76.7% | Activity (Danio rerio [9]): 8.2% | inhibition at 48 h, 10 µM [2]: 25.7%

CC(C)=CCNC1=CC(=O)c2ccccc2C1=O
Activity (Danio rerio [4]): -4.4% | inhibition at 48 h, 50 µM [1]: 38.3% | inhibition at 48 h, 10 µM [2]: 15%

CN(CCCNC1=CC(=O)c2ccccc2C1=O)c1ccccc1
Activity (Danio rerio [4]): 7.3% | inhibition at 48 h, 50 µM [1]: 10.2% | inhibition at 48 h, 10 µM [2]: 11.5%

CC(C)(O)CCNC1=CC(=O)c2ccccc2C1=O
Activity (Danio rerio [4]): 9.5% | inhibition at 48 h, 50 µM [1]: 59.7% | Activity (Danio rerio [9]): -5.6% | inhibition at 48 h, 10 µM [2]: 25.5%

O=C1C=C(NCCC2CCCCC2)C(=O)c2ccccc21
inhibition at 48 h, 50 µM [1]: 2.09% | inhibition at 48 h, 10 µM [2]: 0.07%

CC[C@@H](C(N)=O)N1CCCC1=O
TD50 at 1 h [3]: > 500 mg/kg

CCCC(CCC)C(=O)O [VALPROIC ACID]
ED50 (Mus musculus): 289 mg/kg

C#CCNC1=CC(=O)c2ccccc2C1=O
Activity (Danio rerio [4]): 7.4% | half-life [5]: 66 min | Cmax [10]: 1490 ng/mL | AUC(0-t) [11]: 978 ng·h/mL | Activity (Danio rerio [9]): 5.4% | Tmax [12]: 15 min | LC50 [7]: > 20 µM | half-life [13]: 66 min | EC50 (Danio rerio [8]): 20 µM

O=C1C=C(NCC2CC2)C(=O)c2ccccc21
Activity (Danio rerio [4]): -10.1% | inhibition at 48 h, 50 µM [1]: 54.1% | Activity (Danio rerio [9]): -10.1% | inhibition at 48 h, 10 µM [2]: 16.8%

CC(C)CCCNC1=CC(=O)c2ccccc2C1=O
inhibition at 48 h, 50 µM [1]: 21.3% | inhibition at 48 h, 10 µM [2]: 28.8%

CCC(C)CNC1=CC(=O)c2ccccc2C1=O (stereo not drawn)
Activity (Danio rerio [4]): 23% | inhibition at 48 h, 50 µM [1]: 41.2% | inhibition at 48 h, 10 µM [2]: 14.8%

CCC(O)CNC1=CC(=O)c2ccccc2C1=O (stereo not drawn)
inhibition at 48 h, 50 µM [1]: 69% | inhibition at 48 h, 10 µM [2]: 38.6%

O=C1C=C(NCCC2CCC2)C(=O)c2ccccc21
inhibition at 48 h, 50 µM [1]: 36.3% | Activity (Danio rerio [14]): 21.4% | inhibition at 48 h, 10 µM [2]: 27.2%

CN(C)CCCNC1=CC(=O)c2ccccc2C1=O
inhibition at 48 h, 50 µM [1]: 96.7% | Activity (Danio rerio [9]): -2.9% | inhibition at 48 h, 10 µM [2]: 74.5%

CC(C)(C)CCCNC1=CC(=O)c2ccccc2C1=O
Activity (Danio rerio [4]): -3% | inhibition at 48 h, 50 µM [1]: 6.75% | inhibition at 48 h, 10 µM [2]: 3.81%

CC(O)CCNC1=CC(=O)c2ccccc2C1=O (stereo not drawn)
Activity (Danio rerio [4]): 0.78% | inhibition at 48 h, 50 µM [1]: 64.2% | inhibition at 48 h, 10 µM [2]: 19.4%

O=C1C=C(NCCC2CC2)C(=O)c2ccccc21
inhibition at 48 h, 50 µM [1]: 56.4% | inhibition at 48 h, 10 µM [2]: 34.7%

CN(C)CCNC1=CC(=O)c2ccccc2C1=O
inhibition at 48 h, 50 µM [1]: 99.8% | inhibition at 48 h, 10 µM [2]: 82.6%

CC1=C(NCCC(C)C)C(=O)c2ccccc2C1=O
inhibition at 48 h, 50 µM [1]: 21.4% | inhibition at 48 h, 10 µM [2]: 11.2%

C=C(C)[C@@H]1CCC(C)=C[C@H]1c1c(O)cc(CCCCC)cc1O [CANNABIDIOL]
ED50 (Mus musculus): 174 mg/kg

CCN(CC)CCNC1=CC(=O)c2ccccc2C1=O
Activity (Danio rerio [4]): -7.2% | inhibition at 48 h, 50 µM [1]: 100% | Activity (Danio rerio [9]): 27% | inhibition at 48 h, 10 µM [2]: 83.8%

CC(C)(C)CNC1=CC(=O)c2ccccc2C1=O
inhibition at 48 h, 50 µM [1]: 22.4% | inhibition at 48 h, 10 µM [2]: 10.8%
